Experimental data from ChEMBL document CHEMBL1153963, “Phenanthrene-based tylophorine-1 (PBT-1) inhibits lung cancer cell growth through the Akt and NF-kappaB pathways” (J Med Chem, 2009).
≈ marks a conversion by molar mass, not a printed value.

Columns and labels:
[1] = Cytotoxicity against human CL1-0 cells assessed as growth inhibition after 48 hrs by MTS assay; type: functional, cell-based
How it was run: (§1)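 Cells seeded in four replicates at 2×10^3 per well in complete RPMI 1640 with drug (0, 0.1, 0.25, 0.5, 0.75 µg/mL in the cell-line panel), 48 h at 37 °C, 5% CO2. Viability read by MTS reagent, absorbance at 490 nm, expressed as percent of untreated control; IC50 taken as concentration giving 50% growth inhibition.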

[2] = Cytotoxicity against human CL1-5 cells assessed as growth inhibition after 48 hrs by MTS assay; type: functional, cell-based; conditions: CL1-5, 48 h; how it was run: as §1
NCI-H460 = experiment: Cytotoxicity against human H460 cells assessed as growth inhibition after 48 hrs by MTS assay; type: functional, cell-based; conditions: NCI-H460, 48 h; how it was run: as §1
PC-9 = experiment: Cytotoxicity against human PC9 cells assessed as growth inhibition after 48 hrs by MTS assay; type: functional, cell-based; conditions: PC-9, 48 h; how it was run: as §1
A549 = experiment: Cytotoxicity against human A549 cells assessed as growth inhibition after 48 hrs by MTS assay; type: functional, cell-based; conditions: A549, 48 h; how it was run: as §1
CL1-0 [3] = experiment: Induction of apoptosis in human CL1-0 cells at 0.25 ug/mL after 24 hrs by propidium iodide and annexin V staining; type: functional
How it was run: (§2)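 CL1-0 cells treated with increasing concentrations for 24 h, resuspended in Annexin-binding buffer, stained with Alexa Fluor 488 Annexin V and PI for 15 min at room temperature, analyzed by flow cytometry; single-stain controls set apoptotic and necrotic windows.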

CL1-0 [4] = experiment: Induction of apoptosis in human CL1-0 cells at 0.5 ug/mL after 24 hrs by propidium iodide and annexin V staining; type: functional; how it was run: as §2
CL1-0 [5] = experiment: Induction of apoptosis in human CL1-0 cells at 0.75 ug/mL after 24 hrs by propidium iodide and annexin V staining; type: functional; how it was run: as §2
CL1-0 [6] = experiment: Effect on PRKACA gene expression in human CL1-0 cells assessed as change in gene expression at 0.5 ug/mL after 24 hrs by DNA microarray relative to control; type: functional
How it was run: (§3)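 Total RNA from CL1-0 cells treated 24 h with 0.5 µg/mL drug or untreated; mRNA isolated and run on human DNA microarrays; genes with statistically significant twofold change versus control reported as fold change, mean ± SD.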

CL1-0 [7] = experiment: Effect on CFLAR gene expression in human CL1-0 cells assessed as change in gene expression at 0.5 ug/mL after 24 hrs by DNA microarray relative to control; type: functional; how it was run: as §3
CL1-0 [8] = experiment: Effect on PPP3CA gene expression in human CL1-0 cells assessed as change in gene expression at 0.5 ug/mL after 24 hrs by DNA microarray relative to control; type: functional; how it was run: as §3
CL1-0 [9] = experiment: Effect on BCL2L1 gene expression in human CL1-0 cells assessed as change in gene expression at 0.5 ug/mL after 24 hrs by DNA microarray relative to control; type: functional; how it was run: as §3
CL1-0 [10] = experiment: Effect on TNFRSF10B gene expression in human CL1-0 cells assessed as change in gene expression at 0.5 ug/mL after 24 hrs by DNA microarray relative to control; type: functional
How it was run: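 Total RNA extracted from treated or untreated CL1-0 cells, mRNA isolated, hybridized to human DNA microarray; genes scored by statistically significant twofold expression difference versus untreated control; fold change given as mean ± SD.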

CL1-0 [11] = experiment: Effect on MAP3K14 gene expression in human CL1-0 cells assessed as change in gene expression at 0.5 ug/mL after 24 hrs by DNA microarray relative to control; type: functional; how it was run: as §3
CL1-0 [12] = experiment: Effect on NFKB1A gene expression in human CL1-0 cells assessed as change in gene expression at 0.5 ug/mL after 24 hrs by DNA microarray relative to control; type: functional; how it was run: as §3
CL1-0 [13] = experiment: Effect on IRAK1 gene expression in human CL1-0 cells assessed as change in gene expression at 0.5 ug/mL after 24 hrs by DNA microarray relative to control; type: functional; how it was run: as §3
CL1-0 [14] = experiment: Effect on PIK3CD gene expression in human CL1-0 cells assessed as change in gene expression at 0.5 ug/mL after 24 hrs by DNA microarray relative to control; type: functional; how it was run: as §3
CL1-0 [15] = experiment: Effect on AKT3 gene expression in human CL1-0 cells assessed as change in gene expression at 0.5 ug/mL after 24 hrs by DNA microarray relative to control; type: functional; how it was run: as §3
CL1-0 [16] = experiment: Effect on PDK1 gene expression in human CL1-0 cells assessed as change in gene expression at 0.5 ug/mL after 24 hrs by DNA microarray relative to control; type: functional; how it was run: as §3
CL1-0 [17] = experiment: Effect on PRKACA gene expression in human CL1-0 cells assessed as change in gene expression by RT-PCR relative to control; type: functional
How it was run: (§4)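 Real-time quantitative RT-PCR on CL1-0 RNA to validate microarray changes, SYBR Green chemistry with gene-specific primers, GAPDH as internal control; fold change versus untreated control reported as mean ± SD.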

CL1-0 [18] = experiment: Effect on CFLAR gene expression in human CL1-0 cells assessed as change in gene expression by RT-PCR relative to control; type: functional; how it was run: as §4
CL1-0 [19] = experiment: Effect on PPP3CA gene expression in human CL1-0 cells assessed as change in gene expression by RT-PCR relative to control; type: functional; how it was run: as §4
CL1-0 [20] = experiment: Effect on BCL2L1 gene expression in human CL1-0 cells assessed as change in gene expression by RT-PCR relative to control; type: functional; how it was run: as §4
CL1-0 [21] = experiment: Effect on TNFRSF10B gene expression in human CL1-0 cells assessed as change in gene expression by RT-PCR relative to control; type: functional
How it was run: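 Microarray hits validated by real-time quantitative RT-PCR with SYBR Green chemistry and gene-specific primers; GAPDH used as internal control; fold change versus untreated control as mean ± SD.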

CL1-0 [22] = experiment: Effect on MAP3K14 gene expression in human CL1-0 cells assessed as change in gene expression by RT-PCR relative to control; type: functional; how it was run: as §4
CL1-0 [23] = experiment: Effect on NFKB1A gene expression in human CL1-0 cells assessed as change in gene expression by RT-PCR relative to control; type: functional; how it was run: as §4
CL1-0 [24] = experiment: Effect on IRAK1 gene expression in human CL1-0 cells assessed as change in gene expression by RT-PCR relative to control; type: functional; how it was run: as §4
CL1-0 [25] = experiment: Effect on PIK3CD gene expression in human CL1-0 cells assessed as change in gene expression by RT-PCR relative to control; type: functional; how it was run: as §4
CL1-0 [26] = experiment: Effect on AKT3 gene expression in human CL1-0 cells assessed as change in gene expression by RT-PCR relative to control; type: functional; how it was run: as §4
CL1-0 [27] = experiment: Effect on PDK1 gene expression in human CL1-0 cells assessed as change in gene expression by RT-PCR relative to control; type: functional; how it was run: as §4
[28] = Homo sapiens, CL1-0, 48 h, read-out: IC50

## COc1ccc2c(CN3CCN(CCO)CC3)cc3cc4c(cc3c2c1)OCO4
[1]; [28]
  IC50: > 2 µg/mL

## COc1ccc2c(CN3CCN(c4ccc(O)cc4)CC3)cc3cc4c(cc3c2c1)OCO4
[1]; [28]
  IC50: > 2 µg/mL

## COc1ccc2c(CN3CCC(C(=O)O)CC3)cc3cc4c(cc3c2c1)OCO4
[1]; [28]
  IC50: > 2 µg/mL

## COc1ccc2c(CNCCCCCC(=O)O)cc3cc4c(cc3c2c1)OCO4
[1]; [28]
  IC50: > 2 µg/mL

## COc1ccc2c(CN3CCC(CO)CC3)cc3cc4c(cc3c2c1)OCO4
[1]; [28]
  IC50: 0.81 µg/mL (≈ 2.13 µM)
[1]; cl1-0
  IC50: Dose-dependent effect
[2]
  IC50: 0.2 µg/mL (≈ 0.527 µM)
NCI-H460
  IC50: 0.2 µg/mL (≈ 0.527 µM)
PC-9
  IC50: 0.2 µg/mL (≈ 0.527 µM)
A549
  IC50: 0.2 µg/mL (≈ 0.527 µM)
CL1-0 [3]
  Activity: 5.96%
CL1-0 [4]
  Activity: 9.56%
CL1-0 [5]
  Activity: 11.03%
CL1-0 [6]
  fold change (FC): 5.38
CL1-0 [7]
  fold change (FC): 3.01
CL1-0 [8]
  fold change (FC): 2.53
CL1-0 [9]
  fold change (FC): 2.7
CL1-0 [10]
  fold change (FC): 2.53
CL1-0 [11]
  fold change (FC): 2.25
CL1-0 [12]
  fold change (FC): 2.23
CL1-0 [13]
  fold change (FC): 2.1
CL1-0 [14]
  fold change (FC): 2.03
CL1-0 [15]
  fold change (FC): 0.48
CL1-0 [16]
  fold change (FC): 0.26
CL1-0 [17]
  fold change (FC): 1.39
CL1-0 [18]
  fold change (FC): 2.8
CL1-0 [19]
  fold change (FC): 5.31
CL1-0 [20]
  fold change (FC): 1.83
CL1-0 [21]
  fold change (FC): 1.71
CL1-0 [22]
  fold change (FC): 2.94
CL1-0 [23]
  fold change (FC): 6.8
CL1-0 [24]
  fold change (FC): 2.23
CL1-0 [25]
  fold change (FC): 1.69
CL1-0 [26]
  fold change (FC): 1.61
CL1-0 [27]
  fold change (FC): 0.56

## COc1ccc2c(CN3CCC(CCO)CC3)cc3cc4c(cc3c2c1)OCO4.Cl
[1]; [28]
  IC50: 0.46 µg/mL
[1]; cl1-0
  IC50: Dose-dependent effect

## COc1ccc2c(CN3CCC(CCO)CC3)cc3cc4c(cc3c2c1)OCO4
[1]; [28]
  IC50: 0.37 µg/mL (≈ 0.94 µM)
[1]; cl1-0
  IC50: Dose-dependent effect

## COc1ccc2c(CNCCCCCCO)cc3cc4c(cc3c2c1)OCO4
[1]; [28]
  IC50: > 2 µg/mL

## COc1ccc2c(CN3CCC(CO)CC3)cc3cc4c(cc3c2c1)OCO4.Cl
[1]; [28]
  IC50: 0.44 µg/mL
[1]; cl1-0
  IC50: Dose-dependent effect

## COc1ccc2c(CN3CCN(c4ccc(Cl)cc4)CC3)cc3cc4c(cc3c2c1)OCO4
[1]; [28]
  IC50: > 2 µg/mL
